From ChEMBL document CHEMBL1949512, “RO4383596, an orally active KDR, FGFR, and PDGFR inhibitor: synthesis and biological evaluation” (Bioorg Med Chem, 2005)

Columns and labels:
[1] = target: Vascular endothelial growth factor receptor 2 (Homo sapiens, UniProt P35968); experiment: Inhibition of human recombinant EE-tagged intracellular domain of KDR using biotin-EEEEYFELVAKKKK as substrate by HTRF assay
[2] = Cmax in C57/BL6 mouse at 50 mg/kg, po bid for 5 days; format: ADME, organism-based; design: dose 50 mg/kg, route oral; settings: in vivo
In short: (§1)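 Female C57/BL6 mice were dosed orally twice daily for 5 days with a suspension in 2% Klucel LF/0.1% Tween 80 in water. Six mice per dose were split into two subgroups of three, each sampled at alternate time points. Retro-orbital blood was taken at 0, 1, 4 and 8 h post-dose into EDTA, and plasma was analysed by LC-MS/MS. Parameters come from mean concentrations; AUC0–8h by linear trapezoidal rule; Cmax and Tmax as observed.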

[3] = Cmax in C57/BL6 mouse at 100 mg/kg, po bid for 5 days; format: ADME, organism-based; design: dose 100 mg/kg, route oral; settings: in vivo; in short: as §1
[4] = AUC in C57/BL6 mouse at 50 mg/kg, po bid for 5 days; format: ADME, organism-based; design: dose 50 mg/kg, route oral; settings: plasma; in short: as §1
[5] = Cmax in athymic nude mouse at 50 mg/kg, po; format: ADME, organism-based; design: dose 50 mg/kg, route oral; settings: in vivo
In short: (§2)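 Athymic nude mice received one dose, either iv 10 mg/kg in 2% DMA/10% PEG400/88% of 40% HPBCD in water, or po 50 mg/kg in 2% Klucel LF/0.1% Tween 80. Retro-orbital or terminal cardiac blood was drawn from 1 min (iv) or 5 min (po) to 24 h into EDTA. Plasma was analysed by LC-MS/MS. Composite parameters were obtained by non-compartmental analysis, with AUC extrapolated to infinity.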

[6] = Tmax in […] mouse at 100 mg/kg, po; format: ADME, organism-based; design: dose 100 mg/kg, route oral; settings: in vivo
In short: (§3)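 A separate group of female mice received one 100 mg/kg oral dose. Median PK parameters were calculated for that cohort.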

[7] = Tmax in C57/BL6 mouse at 100 mg/kg, po bid for 5 days; format: ADME, organism-based; design: dose 100 mg/kg, route oral; settings: in vivo; in short: as §1
[8] = Tmax in C57/BL6 mouse at 50 mg/kg, po bid for 5 days; format: ADME, organism-based; design: dose 50 mg/kg, route oral; settings: in vivo; in short: as §1
[9] = Oral bioavailability in athymic nude mouse at 50 mg/kg; format: ADME, organism-based; settings: in vivo; in short: as §2
[10] = Volume of distribution at steady state in Wistar rat at 5 mg/kg, iv; format: ADME, organism-based; design: dose 5 mg/kg, route intravenous; settings: in vivo, read-out: Vdss
In short: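 Single 5 mg/kg iv dose to Wistar rats via femoral arterial catheter, vehicle 2% DMA, 10% PEG400, 88% of 40% HPBCD in water, 2.5 mL/kg. Jugular blood at 1, 7, 15, 30 min and 1, 3, 6, 12, 24 h; plasma by LC-MS/MS. Vdss by non-compartmental analysis per animal, averaged.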

[11] = tested on: HUVEC; experiment: Antiangiogenic activity in HUVEC assessed as inhibition of bFGF-induced cell proliferation; settings: Homo sapiens
[12] = Tmax in Wistar rat at 50 mg/kg, po; format: ADME, organism-based; design: dose 50 mg/kg, route oral; settings: in vivo
In short: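 Wistar rats, single oral dose 50 mg/kg as suspension in 2% Klucel LF, 0.1% Tween 80 in water, 5 mL/kg. Jugular catheter blood at 5, 15, 30 min and 1, 3, 6, 12, 24, 48 h; EDTA plasma, LC-MS/MS. Tmax taken from concentration–time profiles; individual-animal parameters averaged.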

[13] = AUC in C57/BL6 mouse at 100 mg/kg, po bid for 5 days; format: ADME, organism-based; design: dose 100 mg/kg, route oral; settings: plasma; in short: as §1
[14] = Half life in Wistar rat at 5 mg/kg, iv; format: ADME, organism-based; design: dose 5 mg/kg, route intravenous; settings: in vivo
In short: (§4)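 Wistar rats received one dose, either iv 5 mg/kg via femoral arterial catheter (2% DMA/10% PEG400/88% of 40% HPBCD) or po 50 mg/kg (2% Klucel LF/0.1% Tween 80). Blood came from an implanted jugular catheter, up to 24 h (iv) or 48 h (po), into EDTA. Plasma LC-MS/MS; individual non-compartmental parameters were averaged.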

[15] = AUC in C57/BL6 mouse at 25 mg/kg, po bid for 5 days; format: ADME, organism-based; design: dose 25 mg/kg, route oral; settings: plasma; in short: as §1
[16] = tested on: Mus musculus; experiment: Dose normalized AUC in C57/BL6 mouse at 50 mg/kg, po bid for 5 days; format: ADME, organism-based; design: dose 50 mg/kg, route oral; settings: in vivo, 120 h; in short: as §1
[17] = tested on: Mus musculus; experiment: Antiangiogenic activity in C57/BL6 mouse cornea assessed as inhibition of bFGF-induced angiogenesis at 100 mg/kg, po bid for 5 days by corneal pocket assay relative to control; format: functional; settings: 120 h
In short: (§5)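 bFGF-impregnated pellets were implanted in corneas of female C57/BL6 mice aged 5–7 weeks. Oral dosing twice daily began the same day for 5 days. The neovascularized area was quantitated against vehicle-treated animals (2% Klucel LF, 0.1% Tween 80 in water).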

[18] = tested on: MDA-MB-435; experiment: Antiproliferative activity against human MDA-MB-435 cells
[19] = target: Protein kinase C delta type (Homo sapiens, UniProt Q05655); experiment: Inhibition of PKCdelta by IMAP assay
In short: (§6)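 IMAP fluorescence-polarization assay, in which phosphorylated fluorescent peptide substrates bind immobilized metal beads. Reactions ran at ATP three times Km.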

[20] = Clearance in athymic nude mouse at 10 mg/kg, iv; format: ADME, organism-based; design: dose 10 mg/kg, route intravenous; settings: in vivo; in short: as §2
[21] = tested on: Mus musculus; experiment: Antiangiogenic activity in C57/BL6 mouse cornea assessed as inhibition of bFGF-induced angiogenesis at 25 mg/kg, po bid for 5 days by corneal pocket assay relative to control; format: functional; settings: 120 h; in short: as §5
[22] = AUC in […] mouse at 100 mg/kg, po; format: ADME, organism-based; design: dose 100 mg/kg, route oral; settings: plasma; in short: as §3
[23] = target: Tyrosine-protein kinase Fyn (Homo sapiens, UniProt P06241); experiment: Inhibition of Fyn by IMAP assay
In short: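 IMAP fluorescence-polarisation assay: kinase activity read as phosphorylated fluorescent peptide substrate binding preferentially to immobilised metal beads. Reactions run with ATP at three times the Km.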

[24] = Cmax in C57/BL6 mouse at 25 mg/kg, po bid for 5 days; format: ADME, organism-based; design: dose 25 mg/kg, route oral; settings: in vivo; in short: as §1
[25] = target: Mitogen-activated protein kinase 1 (Homo sapiens, UniProt P28482); experiment: Inhibition of ERK2 by IMAP assay; in short: as §6
[26] = Tmax in C57/BL6 mouse at 25 mg/kg, po bid for 5 days; format: ADME, organism-based; design: dose 25 mg/kg, route oral; settings: in vivo; in short: as §1
[27] = Cmax in Wistar rat at 50 mg/kg, po; format: ADME, organism-based; design: dose 50 mg/kg, route oral; settings: in vivo; in short: as §4
[28] = AUC in Wistar rat at 5 mg/kg, iv; format: ADME, organism-based; design: dose 5 mg/kg, route intravenous; settings: plasma; in short: as §4
[29] = tested on: Mus musculus; experiment: Dose normalized AUC in C57/BL6 mouse at 25 mg/kg, po bid for 5 days; format: ADME, organism-based; design: dose 25 mg/kg, route oral; settings: in vivo, 120 h; in short: as §1
[30] = Half life in athymic nude mouse at 10 mg/kg, iv; format: ADME, organism-based; design: dose 10 mg/kg, route intravenous; settings: in vivo; in short: as §2
[31] = tested on: Mus musculus; experiment: Dose normalized AUC in […] mouse at 100 mg/kg, po; format: ADME, organism-based; design: dose 100 mg/kg, route oral; settings: in vivo; in short: as §3
[32] = tested on: Mus musculus; experiment: Dose normalized AUC in C57/BL6 mouse at 100 mg/kg, po bid for 5 days; format: ADME, organism-based; design: dose 100 mg/kg, route oral; settings: in vivo, 120 h; in short: as §1
[33] = tested on: HUVEC; experiment: Antiangiogenic activity in HUVEC assessed as inhibition of VEGF-induced cell proliferation; settings: Homo sapiens
[34] = Cmax in […] mouse at 100 mg/kg, po; format: ADME, organism-based; design: dose 100 mg/kg, route oral; settings: in vivo; in short: as §3
[35] = Oral bioavailability in Wistar rat at 50 mg/kg; format: ADME, organism-based; settings: in vivo; in short: as §4
[36] = AUC in athymic nude mouse at 50 mg/kg, po; format: ADME, organism-based; design: dose 50 mg/kg, route oral; settings: plasma; in short: as §2

Chain of Vascular endothelial growth factor receptor 2 (P35968 whole entry, the tested form may be a part): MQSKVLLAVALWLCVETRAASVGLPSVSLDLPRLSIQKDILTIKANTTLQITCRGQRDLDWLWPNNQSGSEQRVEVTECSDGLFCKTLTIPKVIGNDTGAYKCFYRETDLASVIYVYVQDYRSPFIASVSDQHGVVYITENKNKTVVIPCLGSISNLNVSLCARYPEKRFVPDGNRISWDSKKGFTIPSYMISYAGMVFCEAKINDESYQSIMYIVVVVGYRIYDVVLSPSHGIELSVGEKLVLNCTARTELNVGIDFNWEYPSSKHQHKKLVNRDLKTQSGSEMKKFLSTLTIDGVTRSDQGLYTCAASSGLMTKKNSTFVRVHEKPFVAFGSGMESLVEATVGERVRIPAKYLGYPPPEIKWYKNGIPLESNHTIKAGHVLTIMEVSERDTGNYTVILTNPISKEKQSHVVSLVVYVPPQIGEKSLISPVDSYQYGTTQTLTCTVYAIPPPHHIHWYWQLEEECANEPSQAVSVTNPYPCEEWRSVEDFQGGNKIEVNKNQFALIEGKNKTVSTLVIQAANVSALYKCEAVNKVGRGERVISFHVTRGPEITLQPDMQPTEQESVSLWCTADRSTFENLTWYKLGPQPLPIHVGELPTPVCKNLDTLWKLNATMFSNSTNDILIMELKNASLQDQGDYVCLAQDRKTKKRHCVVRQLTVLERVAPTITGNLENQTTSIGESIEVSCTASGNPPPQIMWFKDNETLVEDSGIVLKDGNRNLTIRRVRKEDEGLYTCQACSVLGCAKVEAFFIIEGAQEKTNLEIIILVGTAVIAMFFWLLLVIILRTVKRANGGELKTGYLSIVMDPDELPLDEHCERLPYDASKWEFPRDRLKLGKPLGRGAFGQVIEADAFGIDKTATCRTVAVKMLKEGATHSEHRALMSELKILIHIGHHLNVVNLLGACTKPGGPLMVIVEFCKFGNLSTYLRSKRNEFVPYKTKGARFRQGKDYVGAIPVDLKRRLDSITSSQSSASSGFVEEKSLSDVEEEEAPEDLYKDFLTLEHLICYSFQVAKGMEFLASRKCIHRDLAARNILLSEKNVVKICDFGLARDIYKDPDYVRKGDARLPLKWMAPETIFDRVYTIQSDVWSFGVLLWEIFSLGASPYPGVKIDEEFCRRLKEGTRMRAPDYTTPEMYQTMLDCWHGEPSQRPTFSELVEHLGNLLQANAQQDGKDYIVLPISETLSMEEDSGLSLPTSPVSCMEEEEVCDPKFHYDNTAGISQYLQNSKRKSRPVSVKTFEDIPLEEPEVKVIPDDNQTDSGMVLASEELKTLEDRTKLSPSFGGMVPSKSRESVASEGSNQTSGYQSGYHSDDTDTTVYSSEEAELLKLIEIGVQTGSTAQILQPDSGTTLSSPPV
Chain of Mitogen-activated protein kinase 1 (P28482 whole entry): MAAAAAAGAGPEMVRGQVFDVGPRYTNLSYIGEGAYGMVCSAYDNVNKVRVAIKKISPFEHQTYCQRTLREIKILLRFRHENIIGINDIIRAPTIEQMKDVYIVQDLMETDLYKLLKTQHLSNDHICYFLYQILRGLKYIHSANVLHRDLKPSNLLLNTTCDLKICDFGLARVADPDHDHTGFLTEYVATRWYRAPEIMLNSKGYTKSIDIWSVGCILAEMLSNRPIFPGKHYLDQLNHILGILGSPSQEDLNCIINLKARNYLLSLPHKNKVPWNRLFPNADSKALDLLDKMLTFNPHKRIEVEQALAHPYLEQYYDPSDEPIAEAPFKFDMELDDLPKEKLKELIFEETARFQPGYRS
Chain of Tyrosine-protein kinase Fyn (P06241 whole entry): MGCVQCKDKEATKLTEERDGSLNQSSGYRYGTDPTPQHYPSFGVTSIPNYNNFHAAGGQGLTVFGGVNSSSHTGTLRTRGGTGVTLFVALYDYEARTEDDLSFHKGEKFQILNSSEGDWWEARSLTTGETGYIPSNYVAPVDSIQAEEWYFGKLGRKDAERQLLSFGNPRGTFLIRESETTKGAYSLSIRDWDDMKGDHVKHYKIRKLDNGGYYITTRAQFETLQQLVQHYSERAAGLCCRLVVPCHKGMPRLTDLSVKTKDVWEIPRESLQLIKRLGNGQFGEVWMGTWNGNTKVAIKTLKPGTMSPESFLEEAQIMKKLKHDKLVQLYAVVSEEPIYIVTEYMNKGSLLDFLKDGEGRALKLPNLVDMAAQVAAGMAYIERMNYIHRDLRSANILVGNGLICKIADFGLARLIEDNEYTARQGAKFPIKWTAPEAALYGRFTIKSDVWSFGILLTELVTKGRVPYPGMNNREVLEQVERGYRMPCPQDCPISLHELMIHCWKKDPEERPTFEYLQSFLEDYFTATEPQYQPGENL
Chain of Protein kinase C delta type (Q05655 whole entry): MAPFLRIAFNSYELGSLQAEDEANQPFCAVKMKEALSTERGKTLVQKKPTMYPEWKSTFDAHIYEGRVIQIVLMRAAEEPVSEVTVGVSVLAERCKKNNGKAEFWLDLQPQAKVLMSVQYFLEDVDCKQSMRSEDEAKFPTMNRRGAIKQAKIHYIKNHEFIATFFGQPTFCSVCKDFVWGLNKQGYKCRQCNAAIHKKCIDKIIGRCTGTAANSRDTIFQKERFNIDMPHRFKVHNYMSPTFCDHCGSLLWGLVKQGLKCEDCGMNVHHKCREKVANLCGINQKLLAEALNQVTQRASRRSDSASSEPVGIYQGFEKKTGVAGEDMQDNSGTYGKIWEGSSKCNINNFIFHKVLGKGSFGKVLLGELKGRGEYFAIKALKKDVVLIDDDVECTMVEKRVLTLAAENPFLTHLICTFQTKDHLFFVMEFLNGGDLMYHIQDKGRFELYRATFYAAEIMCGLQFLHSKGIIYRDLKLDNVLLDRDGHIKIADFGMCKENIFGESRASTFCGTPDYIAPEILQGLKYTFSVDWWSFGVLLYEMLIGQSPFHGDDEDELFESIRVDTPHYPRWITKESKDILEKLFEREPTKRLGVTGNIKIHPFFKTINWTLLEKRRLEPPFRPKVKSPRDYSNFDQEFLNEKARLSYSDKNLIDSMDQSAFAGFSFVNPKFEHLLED

With `COc1ccc(N2Cc3cnc(Nc4ccccc4)nc3N([C@@H]3CC[C@@H](O)C3)C2=O)cc1` (racemic) the IC50 [1] was 44 nM, the Cmax [2] was 28400 ng/mL and the Cmax [3] was 47700 ng/mL. It also gave an AUC at 120 h [4] of 75500 ng·h/mL, a Cmax [5] of 16500 ng/mL and a Tmax [6] of 30 min. The Tmax [7] was 30 min, the Tmax [8] was 30 min and the bioavailability [9] was 93%. For the same molecule, the Vd [10] was 5.3 L/kg, the IC50 [11] was 150 nM and the Tmax [12] was 318 min. For the same molecule, the AUC at 120 h [13] was 150000 ng·h/mL, the half-life [14] was 360 min and the AUC at 120 h [15] was 30000 ng·h/mL. The AUC/dose [16] was 1510 ng·h/mL/mg/kg, the inhibition in vivo at 100 mg/kg [17] was 97% and the IC50 [18] was 4200 nM. The IC50 [19] was greater than 125000 nM, the clearance [20] was 15.1 mL/min/kg and the inhibition in vivo at 25 mg/kg [21] was 72%. The AUC [22] was 146000 ng·h/mL, the IC50 [23] was 322 nM and the Cmax [24] was 12000 ng/mL. The IC50 [25] was 3040 nM, the Tmax [26] was 30 min and the Cmax [27] was 7180 ng/mL. The AUC [28] was 4010 ng·h/mL, the AUC/dose [29] was 1199 ng·h/mL/mg/kg and the half-life [30] was 180 min. The AUC/dose [31] was 1458 ng·h/mL/mg/kg, the AUC/dose [32] was 1458 ng·h/mL/mg/kg and the IC50 [33] was 68 nM. It also gave a Cmax [34] of 37600 ng/mL, a bioavailability [35] of 65% and an AUC [36] of 51300 ng·h/mL.
